In brackets after ≈: the same amount, converted by molar mass. Activity calls are given as the source filed them. The calls are words filed in the database; no cut-off is given here.
Experiments:
Acinetobacter baumannii [1] = assay: Antibacterial activity against Acinetobacter baumannii ATCC BAA 747 after 24 hrs by modified broth macrodilution method; format: functional; conditions: ATCC BAA 747, 24 h
How it was run: (§1)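 Ca-MHB broth macrodilution per modified CLSI method, with serial twofold aminoglycoside dilutions and about 5 x 10^5 CFU/ml final inoculum from isolates subcultured twice on 5% blood agar. MIC was the lowest concentration with no visible growth after 24 h at 35°C in ambient air. Run in duplicate and repeated on at least one separate day.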

Acinetobacter baumannii [2] = assay: Bactericidal activity against Acinetobacter baumannii ATCC BAA 747 assessed as growth rate constant for the bacterial population by time-kill study; format: functional
How it was run: (§2)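 24-h time-kill data at a baseline inoculum of 10^7 CFU/ml were fitted to a mathematical model of a heterogeneous population. The fit ran in two steps. Growth rate (Kg) and maximal population size came from placebo control experiments. Those estimates were then held fixed while the kill-function parameters (maximal kill rate, concentration for 50% of maximal kill) were fitted to all active-treatment data together.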

Acinetobacter baumannii [3] = assay: Bactericidal activity against Acinetobacter baumannii ATCC BAA 747 assessed as maximum population size by time-kill study; format: functional; how it was run: as §2
Acinetobacter baumannii [4] = assay: Bactericidal activity against Acinetobacter baumannii ATCC BAA 747 assessed as maximal kill rate constant for the bacterial population by time-kill study; format: functional; how it was run: as §2
Acinetobacter baumannii [5] = assay: Bactericidal activity against Acinetobacter baumannii ATCC BAA 747 assessed as concentration to achieve 50% of the maximal kill rate for the bacterial population by time-kill study; format: functional; how it was run: as §2
Acinetobacter baumannii [6] = assay: Bactericidal activity against Acinetobacter baumannii ATCC BAA 747 at >16 mg/liter after 2 hrs by time-kill study; format: functional, organism-based
Pseudomonas aeruginosa [7] = assay: Ratio of Cmax to MIC for Pseudomonas aeruginosa ATCC 27853 in PK/PD model at 1500 mg administered every 12 hrs; format: functional
Pseudomonas aeruginosa [8] = assay: Ratio of Cmax to MIC for Pseudomonas aeruginosa ATCC 27853 in PK/PD model at 2000 mg administered every 24 hrs; format: functional
Pseudomonas aeruginosa [9] = assay: Antibacterial activity against Pseudomonas aeruginosa ATCC 27853 after 24 hrs by modified broth macrodilution method; format: functional, organism-based; how it was run: as §1
Pseudomonas aeruginosa [10] = assay: Bactericidal activity against Pseudomonas aeruginosa ATCC 27853 assessed as growth rate constant for the bacterial population by time-kill study; format: functional, organism-based
How it was run: (§3)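 Parameters were fitted by mathematical modeling to 24 h time-kill data with gentamicin at 0 to 32 mg/liter and a baseline inoculum of 10^7 CFU/ml. Intrinsic growth rate (Kg) and maximal population size came from placebo controls. Kill-function parameters were then fitted to all active-treatment data simultaneously.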

Pseudomonas aeruginosa [11] = assay: Bactericidal activity against Pseudomonas aeruginosa ATCC 27853 assessed as maximum population size by time-kill study; format: functional, organism-based; how it was run: as §3
Pseudomonas aeruginosa [12] = assay: Bactericidal activity against Pseudomonas aeruginosa ATCC 27853 assessed as maximal kill rate constant for the bacterial population by time-kill study; format: functional, organism-based; how it was run: as §3
Pseudomonas aeruginosa [13] = assay: Bactericidal activity against Pseudomonas aeruginosa ATCC 27853 assessed as concentration to achieve 50% of the maximal kill rate for the bacterial population by time-kill study; format: functional, organism-based; how it was run: as §3

## NCC[C@H](O)C(=O)N[C@@H]1C[C@H](N)[C@@H](O[C@H]2O[C@H](CN)[C@@H](O)[C@H](O)[C@H]2O)[C@H](O)[C@H]1O[C@H]1O[C@H](CO)[C@@H](O)[C@H](N)[C@H]1O [AMIKACIN]
Acinetobacter baumannii [1]
  MBC: 8 µg/mL (≈ 13.7 µM)
  MIC: 4 µg/mL (≈ 6.83 µM)
Acinetobacter baumannii [2]
  Activity: 0.55 h⁻¹
Acinetobacter baumannii [3]
  Activity: 6.62 ×10⁸ CFU/ml
Acinetobacter baumannii [4]
  Activity: 27.81 h⁻¹
Acinetobacter baumannii [5]
  C50k: 1.56 mg/L
Acinetobacter baumannii [6]
  Activity: Active
Pseudomonas aeruginosa [7]
  Ratio: 13
Pseudomonas aeruginosa [8]
  Ratio: 20

## GENTAMICIN
Pseudomonas aeruginosa [9]
  MBC: 2 µg/mL
  MIC: 2 µg/mL
Pseudomonas aeruginosa [10]
  Activity: 0.48 h⁻¹
Pseudomonas aeruginosa [11]
  Activity: 9.8 ×10⁸ CFU/ml
Pseudomonas aeruginosa [12]
  Activity: 4.68 h⁻¹
Pseudomonas aeruginosa [13]
  C50k: 0.72 mg/L
Pseudomonas aeruginosa [7]
  Ratio: 36
Pseudomonas aeruginosa [8]
  Ratio: 30

Reference: ChEMBL document CHEMBL1275535, “Pharmacodynamic modeling of aminoglycosides against Pseudomonas aeruginosa and Acinetobacter baumannii: identifying dosing regimens to suppress resistance development” (2008)
